A selection: hits, their analogues and other compounds. The true share with any hit is near 3.1%.
FGF22 binding = shifts melting point of recombinant human FGF22 | recombinant FGF22 thermal shift, SYPRO orange fluorescence; percent of sucrose octasulfate shift, DMSO zero | AID 651658 | activity (Tm shift, normalised), % at 9.99 µM | 340,000 compounds, 1.5% hits | Q9HCT0;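 active means mean Tm shift, scaled 0 neutral to 100 positive control, at about 1.3% or above, every replicate too, limit read from the data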
Target sequence (Q9HCT0 whole entry, looked up): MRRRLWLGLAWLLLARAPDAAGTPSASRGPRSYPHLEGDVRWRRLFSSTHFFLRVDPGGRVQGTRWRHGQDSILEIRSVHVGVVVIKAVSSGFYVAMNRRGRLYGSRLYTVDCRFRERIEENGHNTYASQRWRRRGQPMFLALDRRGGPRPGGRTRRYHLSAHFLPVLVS
Env fusion inh = HIV envelope-mediated fusion inhibition; HeLa-JRFL Env/CEM21 cell fusion, luciferase; inhibition, % at 12.3 µM; 360,000 compounds, 1.1% hits; AID 651610;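 active means mean replicate inhibition score of at least 50 and every replicate individually at or above 50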
PGC1a acetyl inh = modulators of PGC1a acetylation; U2OS PGC1a acetylation, AlphaScreen anti-acetyl-lysine; with virally co-expressed GCN5 acetyltransferase; AID 651687; inhibition, % at 15.6 µM; 350,000 compounds, 0.17% hits;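 active means every replicate shows inhibition of at least 40%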
PAX8 reporter = PAX8 transcriptional activity inhibition; RMG-I TPO-luciferase reporter, SteadyGlo, 24 h; inhibition, % at 12.6 µM; 360,000 compounds, 1.2% hits; AID 652154;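 active means mean replicate inhibition at least 60% with every replicate also reaching 60%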;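 further: luciferase light reporting Pax8 driven TPO promoter activity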
FN deposition inh = fibronectin deposition inhibition | AH1F fibroblasts, Alexa488-fibronectin deposition fluorescence, overnight | inhibition, % at 12.6 µM | 350,000 compounds, 0.086% hits | AID 743247;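 active means mean inhibition across replicates of 30% or more, regardless of how many single replicates reach that level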
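Schedule: 1 h cell adhesion before compound, then overnight fibronectin incubation; test system: AH1F fibroblast monolayer depositing Alexa488-labelled fibronectin into matrix; quantity: 10000 AH1F cells per well; probe or stimulus: fluorescent fibronectin at 24 nM final; signal: fluorescence, ex 485 nm, em 525 nm; evaluation: percent inhibition as loss of matrix-bound fibronectin fluorescence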
EWS-Fli inh = inhibitors of EWS/Fli oncoprotein transcriptional activity | AID 651661 | A673 NR0B1-luciferase reporter, viability-normalised | 350,000 compounds, 0.67% hits | inhibition, % at 12.6 µM;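 active means mean inhibition of at least 50% after viability correction, with every replicate also passing that limit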;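 further: firefly luciferase signal divided by Alamar Blue viability fluorescence both relative to DMSO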
Hits are given with their value; ! = a repeat was not active; [ ] = dose if it differs, or a comment.

What do the screens show for `COc1cc(/C=C2\CC(C(C)(C)C)C/C(=C\c3cc(OC)c(OC)c(OC)c3)C2=O)cc(OC)c1OC` (stereo unspecified)?
FGF22 binding: inactive; Env fusion inh: inactive; PGC1a acetyl inh: inconclusive; PAX8 reporter: inactive; FN deposition inh: inactive; EWS-Fli inh: 82

What do the screens show for `Cn1nnnc1SCc1nc2scc(-c3ccccc3)c2c(=O)[nH]1`?
FGF22 binding: inactive; Env fusion inh: inactive; PGC1a acetyl inh: inactive; PAX8 reporter: inactive; FN deposition inh: inactive; EWS-Fli inh: inactive

How did O=C(NC1CCS(=O)(=O)C1)c1cccc(S(=O)(=O)N2CCCC2)c1 (stereo unspecified) do in these assays?
FGF22 binding: 43; Env fusion inh: inactive; PGC1a acetyl inh: inactive; PAX8 reporter: inactive; FN deposition inh: inactive; EWS-Fli inh: inactive

Results for C[C@@H]1CN([C@H](C)CO)C(=O)c2cc(NC(=O)Nc3ccc(C(F)(F)F)cc3)ccc2O[C@@H](C)CCCCO[C@H]1CN(C)C(=O)Nc1ccc(C(F)(F)F)cc1 ?
FGF22 binding: inactive; Env fusion inh: 115[16.7 µM]; PGC1a acetyl inh: inactive; PAX8 reporter: 96; FN deposition inh: inactive; EWS-Fli inh: inactive

Results for COc1ccc(/C=N/NC(=O)c2ccc(CN3C(=O)c4cccc5cccc3c45)cc2)cc1O ?
FGF22 binding: inactive; Env fusion inh: inactive; PAX8 reporter: inactive; FN deposition inh: inactive; EWS-Fli inh: inactive

What do the screens show for `C[C@@H]1CN([C@H](C)CO)C(=O)c2cccc(NC(=O)C3CCCCC3)c2O[C@@H]1CN(C)Cc1ccc2c(c1)OCO2`?
FGF22 binding: inactive; PGC1a acetyl inh: inactive; PAX8 reporter: inactive; EWS-Fli inh: inactive

What do the screens show for `C[C@@H]1CN([C@@H](C)CO)C(=O)c2cc(NS(=O)(=O)c3ccc(Cl)cc3)ccc2O[C@@H]1CN(C)C`?
FGF22 binding: inactive; PGC1a acetyl inh: inactive; PAX8 reporter: inactive; EWS-Fli inh: inactive

What do the screens show for `CN1C(=O)c2cc(NC(=O)C3CC3)ccc2OC[C@@H]2O[C@H](CC(=O)NCC3CCCCC3)CC[C@H]21`?
FGF22 binding: inactive; Env fusion inh: inactive; PGC1a acetyl inh: inactive; PAX8 reporter: inactive; FN deposition inh: inactive; EWS-Fli inh: inactive

What do the screens show for `COc1ccc(N=C2C(=O)Nc3ccccc32)cc1`?
Env fusion inh: inactive; FN deposition inh: inactive

What do the screens show for `Cc1nc2c(-c3ccc(F)cc3)c(C)nn2c(C)c1CCC(=O)NC(C)CCc1ccco1` (stereo unspecified)?
FGF22 binding: inactive; Env fusion inh: 65.2; PGC1a acetyl inh: inactive; PAX8 reporter: inactive; FN deposition inh: inactive; EWS-Fli inh: inactive

Results for Cc1ccccc1C(=O)N1CCN(c2ccc(NC(=O)c3ccc([N+](=O)[O-])o3)cc2)CC1 ?
FGF22 binding: inactive; Env fusion inh: inactive; PAX8 reporter: inactive; FN deposition inh: inactive; EWS-Fli inh: 61

Results for CO[C@@H]1CN(C)C(=O)c2ccc(NC(=O)Nc3ccccc3F)cc2OC[C@@H](C)N(Cc2ccccc2F)C[C@H]1C ?
FGF22 binding: inactive; PGC1a acetyl inh: inactive; PAX8 reporter: 71; FN deposition inh: inactive; EWS-Fli inh: inactive

What do the screens show for `C[C@@H]1CN([C@H](C)CO)C(=O)c2cc(NC(=O)Nc3ccc(F)cc3)ccc2O[C@@H](C)CCCCO[C@H]1CN(C)S(=O)(=O)c1ccc(F)cc1`?
FGF22 binding: inactive; Env fusion inh: inactive; PGC1a acetyl inh: inactive; PAX8 reporter: 86; FN deposition inh: inactive; EWS-Fli inh: inactive

Results for CCc1ccc(NC(=O)C(=O)NCC(O)c2ccccc2)cc1 (stereo unspecified) ?
FGF22 binding: 43; Env fusion inh: inactive; PAX8 reporter: inactive; FN deposition inh: inactive; EWS-Fli inh: inactive
